This passage reports Activity, MIC and ED50 results from ChEMBL document CHEMBL1147105, “In vitro and in vivo activities of PD 0305970 and PD 0326448, new bacterial gyrase/topoisomerase inhibitors with potent antibacterial activities versus multidrug-resistant gram-positive and fastidious organism groups” (2007).

Converted amounts (≈) assume the structure as drawn. The source made the active and inactive calls.

The subject of assay [1] is Streptococcus pyogenes. In words: Bactericidal activity against Streptococcus pyogenes C203 at 0.008 ug/ml by time-kill study. The class given is functional, organism-based. The method, boiled down: (§1)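 Time-kill in 10 ml of cation-adjusted Mueller-Hinton broth with 3% lysed horse blood, without agitation. Multiples of MIC tested. Samples taken at 0, 2, 4, 6 and 24 h and plated on tryptic soy agar with 5% sheep blood after ≥250-fold dilution, detection limit 10 CFU/ml. Counts read after 24 h at 35°C. Bactericidal defined as a ≥3 log10 drop from the starting inoculum within 24 h.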

Assay [2] deals with Streptococcus pneumoniae. Put plainly: Antibacterial activity against Streptococcus pneumoniae 1-970-1 with gyrB Asp435Glu mutation. The assay is classed as functional.
In assay [3] the test system is Streptococcus pneumoniae. Put plainly: Antibacterial activity against Streptococcus pneumoniae 7785. The class given is functional.
For assay [4], the system named is Streptococcus pneumoniae. In words: Bactericidal activity against Streptococcus pneumoniae SV1 at 2 ug/ml by time-kill study. The class given is functional, organism-based. In outline: as §1
In assay [5] the test system is Streptococcus pneumoniae. Put plainly: Bactericidal activity against Streptococcus pneumoniae SV1 at 0.008 ug/ml by time-kill study. The assay is classed as functional, organism-based. In outline:
as §1

The test system of assay [6] is Staphylococcus aureus. Put plainly: Antibacterial efficacy against methicillin-susceptible Staphylococcus aureus UC76 infected orally dosed CD1 mouse model. The assay is classed as functional. Conditions: UC76, po; for ED50: read-out: PD50. The method, boiled down: (§2)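 Sepsis model in female CD1 mice (6–8 weeks, 18–22 g). Lethal i.p. challenge (0.5 ml) at ≥100 median lethal doses. Streptococci were given in Todd-Hewitt broth; other organisms were given with 20% hog gastric mucin. A single oral gavage dose (0.5 ml, in 0.5% methylcellulose) was given at the time of challenge. The PD50 (mg/kg) was calculated by probit analysis.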

The test system of assay [7] is Streptococcus pyogenes. Put plainly: Antibacterial efficacy against Streptococcus pyogenes C203 infected orally dosed CD1 mouse model. The assay is classed as functional. Conditions: C203, po; for ED50: read-out: PD50. The method, boiled down: as §2
Assay [8] has as its system Streptococcus pneumoniae. In words: Antibacterial activity against Streptococcus pneumoniae 1-970-2 with gyrB Asp435Glu, Glu475Ala and parE Pro475Ser mutation. The assay is classed as functional.
Assay [9] relates to Streptococcus pyogenes. Put plainly: Bactericidal activity against Streptococcus pyogenes C203 at 2 ug/ml by time-kill study. The class given is functional, organism-based. The method, boiled down:
as §1

For assay [10], the system named is Streptococcus pneumoniae. In words: Antibacterial efficacy against Streptococcus pneumoniae SVI infected orally dosed CD1 mouse model. The assay is classed as functional. Particulars: po; for ED50: read-out: PD50. In outline: as §2
The next assay deals with Escherichia coli. Put plainly: Antibacterial efficacy against Escherichia coli Vogel infected orally dosed CD1 mouse model. The class given is functional. The method, boiled down:
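Female CD1 mice, 6–8 weeks old (18–22 g), challenged intraperitoneally (0.5 ml) with ≥100 median lethal doses suspended in 20% hog gastric mucin. Single oral gavage dose at the time of challenge, in 0.5% methylcellulose. Untreated controls of 10 mice per group. PD50 (mg/kg), the dose protecting 50% of mice from lethal infection, calculated by probit analysis.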

In assay [11] the test system is Staphylococcus aureus. Put plainly: Antibacterial efficacy against ciprofloxacin and methicillin-resistant Staphylococcus aureus SA2017 infected orally dosed CD1 mouse model. The class given is functional. In outline:
as §2

By MIC is commonly meant the smallest concentration in the dilution series that meets the test's criterion for growth inhibition. Turning to `Cc1c(N2CC[C@@H]([C@H](C)N)C2)c(F)cc2c(=O)n(N)c(=O)n(C3CC3)c12`, the outcome with Streptococcus pyogenes [1], with Streptococcus pneumoniae [4], in the assay on Streptococcus pneumoniae [5] and in the assay on Streptococcus pyogenes [9] was Active. For the same molecule, the MIC was found to be 0.06 µg/mL (≈ 0.166 µM) against Streptococcus pneumoniae [2]; 0.03 µg/mL (≈ 0.083 µM) against Streptococcus pneumoniae [3]; 0.06 µg/mL (≈ 0.166 µM) in the assay with Staphylococcus aureus [6]; 0.015 µg/mL (≈ 0.0415 µM) in the assay with Streptococcus pyogenes [7]; 0.125 µg/mL (≈ 0.346 µM) against Streptococcus pneumoniae [8]; 0.015 µg/mL (≈ 0.0415 µM) against Streptococcus pneumoniae [10]. Moreover, the MIC came to 1 µg/mL (≈ 2.77 µM) in the assay with Escherichia coli and 0.25 µg/mL (≈ 0.692 µM) in the assay with Staphylococcus aureus [11]. The ED50 in the assay on Staphylococcus aureus [6] was 1.9 mg/kg; in the assay with Streptococcus pyogenes [7], 0.7 mg/kg; with Streptococcus pneumoniae [10], 2.7 mg/kg; in the assay on Escherichia coli (read-out: PD50), 82 mg/kg; in the assay with Staphylococcus aureus [11] (read-out: PD50) it was 23 mg/kg.

As for `C[C@H]1COc2c(N3CCN(C)CC3)c(F)cc3c(=O)c(C(=O)O)cn1c23.C[C@H]1COc2c(N3CCN(C)CC3)c(F)cc3c(=O)c(C(=O)O)cn1c23.O` [LEVOFLOXACIN], the MIC turned out to be 0.125 µg/mL in the assay on Staphylococcus aureus [6], 0.5 µg/mL in the assay with Streptococcus pyogenes [7] and 8 µg/mL against Staphylococcus aureus [11]. In addition, the ED50 in the assay with Staphylococcus aureus [6] is 4.6 mg/kg; with Streptococcus pyogenes [7], 17.7 mg/kg; in the assay on Streptococcus pneumoniae [10], 69 mg/kg.
